Experimental data: article PMC9643332 (Bioorganic Chemistry, 2022)
Entries after “also recorded” stand apart in the source; their conditions may differ.

Assays:
SARS-CoV-2 3CL^pro [1] = target: T1, SARS-CoV-2 3CL^pro (Severe acute respiratory syndrome coronavirus 2, UniProt P0DTD1); assay: biochemical; assay type: biochemical; details: for inhibition at 100 µM: read-out: inhibition against SARS-CoV-2 3CLpro
HCoV-229E 3CL^pro = HCoV-229E 3CL^pro (Human coronavirus 229E, UniProt P0C6X1); assay: biochemical
SARS-CoV-2 3CL^pro [2] = target: T1, SARS-CoV-2 3CL^pro; assay: Fluorescence quenching assay; assay type: binding; details: 3 μM 3CLpro
SARS-CoV-2 3CL^pro [3] = target: T1, SARS-CoV-2 3CL^pro; assay type: biochemical
SARS-CoV-2 3CL^pro [4] = target: T1, SARS-CoV-2 3CL^pro; assay: Enzymatic inhibition assay in the presence of DTT or GSH; assay type: biochemical; details: 10 μM compound
How it was run: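 The thiol-dependence FRET assay preincubated SARS-CoV-2 3CLpro with test compound in reaction buffer (0.1 M PBS, 1 mM EDTA, pH 7.4), with 4 mM DTT or 1 mM GSH, or without either.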

SARS-CoV-2 3CL^pro [5] = target: T1, SARS-CoV-2 3CL^pro; assay: CD spectroscopy, secondary structure content by CDNN; details: 20 μM 3CLpro
[6] = target: T2, human chymotrypsin C (CTRC) (Homo sapiens, UniProt Q99895); assay: Human protease selectivity: CTRC inhibition; assay type: biochemical; details: 0, 1, 10, 100 μM
T2 sequence (Q99895 30-268): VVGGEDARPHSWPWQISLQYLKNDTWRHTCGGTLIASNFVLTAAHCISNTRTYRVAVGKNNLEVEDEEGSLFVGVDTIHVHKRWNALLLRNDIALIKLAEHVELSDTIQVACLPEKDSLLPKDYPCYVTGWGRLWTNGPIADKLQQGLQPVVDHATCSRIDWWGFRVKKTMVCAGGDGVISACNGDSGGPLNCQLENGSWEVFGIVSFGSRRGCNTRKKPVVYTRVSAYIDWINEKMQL

[7] = target: Dipeptidyl peptidase IV (DPP-IV) (Homo sapiens, UniProt P27487); assay: Human protease selectivity: DPP-IV inhibition in human plasma with GP-BAN probe; assay type: biochemical; details: 0, 1, 10, 100 μM
How it was run: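 Human plasma served as the DPP-IV source and was incubated 1 h with test compound at 0, 1, 10 or 100 μM in 0.1 M PBS, pH 7.4, 1 mM EDTA. Adding the DPP-IV-selective fluorogenic probe at 100 µM started the reaction. Fluorescence (ex 430 nm, em 535 nm) was read immediately over 20 min.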

SARS-CoV-2 = details: Huh7-ACE2, HeLa-ACE2 and A549-ACE2 cells; in the micromolar range, similar to Remdesivir; cited from earlier work

Dipeptidyl peptidase IV (DPP-IV), sequence (P27487 39-766): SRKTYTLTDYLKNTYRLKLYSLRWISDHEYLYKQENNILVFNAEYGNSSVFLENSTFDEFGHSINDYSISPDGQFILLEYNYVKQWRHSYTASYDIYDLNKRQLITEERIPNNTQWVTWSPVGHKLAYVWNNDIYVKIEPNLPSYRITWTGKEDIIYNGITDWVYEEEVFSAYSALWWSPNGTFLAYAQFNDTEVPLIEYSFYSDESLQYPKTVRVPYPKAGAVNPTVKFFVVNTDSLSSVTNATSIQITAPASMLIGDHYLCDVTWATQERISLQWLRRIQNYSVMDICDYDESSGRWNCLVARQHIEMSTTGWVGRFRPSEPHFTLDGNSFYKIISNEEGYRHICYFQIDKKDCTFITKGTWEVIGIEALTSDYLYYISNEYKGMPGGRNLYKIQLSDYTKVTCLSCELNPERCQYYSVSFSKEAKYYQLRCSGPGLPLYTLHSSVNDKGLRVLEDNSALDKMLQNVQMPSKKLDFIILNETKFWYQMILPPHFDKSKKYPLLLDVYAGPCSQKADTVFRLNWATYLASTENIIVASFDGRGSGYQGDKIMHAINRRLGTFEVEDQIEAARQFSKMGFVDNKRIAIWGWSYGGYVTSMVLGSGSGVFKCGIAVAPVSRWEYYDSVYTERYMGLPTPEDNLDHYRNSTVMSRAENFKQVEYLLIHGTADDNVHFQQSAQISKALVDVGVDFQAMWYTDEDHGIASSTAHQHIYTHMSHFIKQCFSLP
HCoV-229E 3CL^pro, sequence (P0C6X1 2966-3267): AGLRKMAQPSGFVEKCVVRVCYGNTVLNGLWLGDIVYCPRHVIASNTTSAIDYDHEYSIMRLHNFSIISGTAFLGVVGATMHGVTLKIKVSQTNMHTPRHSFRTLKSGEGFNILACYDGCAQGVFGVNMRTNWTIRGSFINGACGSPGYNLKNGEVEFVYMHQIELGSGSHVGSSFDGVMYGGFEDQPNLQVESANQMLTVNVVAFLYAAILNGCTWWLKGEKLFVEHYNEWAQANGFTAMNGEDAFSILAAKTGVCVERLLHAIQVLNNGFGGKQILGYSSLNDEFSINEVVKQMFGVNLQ

CCCCCCCCCCCCCCCC[N+](C)(C)Cc1ccccc1 [Cetalkonium chloride]
IC50 (SARS-CoV-2 3CL^pro [1]): 3.5 ± 0.47 µM | inhibition at 100 µM (SARS-CoV-2 3CL^pro [1]): > 90%

CCCCCCCCCCCCCCCC[N+](C)(C)C [Cetrimonium bromide]
IC50 (SARS-CoV-2 3CL^pro [1]): 12.8 ± 0.63 µM | inhibition of protease activity in primary screening (SARS-CoV-2 3CL^pro [1]): significantly inhibit

C[N+](C)(C)CCCCCCCCCC[N+](C)(C)C [Decamethonium bromide]
IC50 (SARS-CoV-2 3CL^pro [1]): > 100 µM | inhibition against SARS-CoV-2 3CLpro (SARS-CoV-2 3CL^pro [1]; 100 µM): no inhibitory activity

CCCCCCCCCCCC[N+](C)(C)CCOc1ccccc1 [Domiphen bromide]
IC50 (SARS-CoV-2 3CL^pro [1]): 45.9 ± 16.5 µM | inhibition at 100 µM (SARS-CoV-2 3CL^pro [1]): > 90%

CCCCCCCCOc1ccccc1C(=O)Nc1ccc(C(=O)OCC[N+](C)(CC)CC)cc1 [Otilonium bromide]
IC50 (SARS-CoV-2 3CL^pro [1]): 27.7 ± 0.33 µM | inhibition of protease activity in primary screening (SARS-CoV-2 3CL^pro [1]): significantly inhibit

CCCCCCCCCCCCCCCC[N+](C)(C)CCN(Cc1ccc(OC)cc1)c1ncccn1 [Thonzonium bromide]
inhibition of protease activity in primary screening (SARS-CoV-2 3CL^pro [1]): significantly inhibit | IC50 (HCoV-229E 3CL^pro): 6.47 µM | KSV (Stern-Volmer quenching constant) (SARS-CoV-2 3CL^pro [2]): 39600 L/mol | Kq (bimolecular quenching rate constant) (SARS-CoV-2 3CL^pro [2]; τ0 about 10^-8 s): 3.96e+12 M⁻¹ s⁻¹ | type of inhibition (SARS-CoV-2 3CL^pro [3]): non-competitive inhibitor | inhibition against SARS-CoV-2 3CLpro in the presence of GSH (SARS-CoV-2 3CL^pro [4]; 1 mM GSH): potent inhibition | inhibition against SARS-CoV-2 3CLpro in the presence of DTT (SARS-CoV-2 3CL^pro [4]; 4 mM DTT): potent inhibition | Antiparallel (%) (SARS-CoV-2 3CL^pro [5]; 50 μM Thonzonium bromide): 18.60% | Parallel (%) (SARS-CoV-2 3CL^pro [5]; 50 μM Thonzonium bromide): 6.30% | Random coil (%) (SARS-CoV-2 3CL^pro [5]; 50 μM Thonzonium bromide): 30.70% | Total sum (%) (SARS-CoV-2 3CL^pro [5]; 50 μM Thonzonium bromide): 95.40% | α-helix (%) (SARS-CoV-2 3CL^pro [5]; 50 μM Thonzonium bromide): 25.50% | β-turn (%) (SARS-CoV-2 3CL^pro [5]; 50 μM Thonzonium bromide): 14.20% | Antiparallel (%) (SARS-CoV-2 3CL^pro [5]; 100 μM Thonzonium bromide): 22.00% | Parallel (%) (SARS-CoV-2 3CL^pro [5]; 100 μM Thonzonium bromide): 6.20% | Random coil (%) (SARS-CoV-2 3CL^pro [5]; 100 μM Thonzonium bromide): 32.20% | Total sum (%) (SARS-CoV-2 3CL^pro [5]; 100 μM Thonzonium bromide): 96.10% | α-helix (%) (SARS-CoV-2 3CL^pro [5]; 100 μM Thonzonium bromide): 20.20% | β-turn (%) (SARS-CoV-2 3CL^pro [5]; 100 μM Thonzonium bromide): 15.50% | Antiparallel (%) (SARS-CoV-2 3CL^pro [5]; 200 μM Thonzonium bromide): 33.60% | Parallel (%) (SARS-CoV-2 3CL^pro [5]; 200 μM Thonzonium bromide): 6.30% | Random coil (%) (SARS-CoV-2 3CL^pro [5]; 200 μM Thonzonium bromide): 34.00% | Total sum (%) (SARS-CoV-2 3CL^pro [5]; 200 μM Thonzonium bromide): 102.10% | α-helix (%) (SARS-CoV-2 3CL^pro [5]; 200 μM Thonzonium bromide): 12.30% | β-turn (%) (SARS-CoV-2 3CL^pro [5]; 200 μM Thonzonium bromide): 15.90% | inhibitory activity towards CTRC [6]: didn’t exhibit inhibitory activity; also recorded: did not show measurable activity; also recorded: does not inhibit | inhibitory activity towards DPP-IV [7]: didn’t exhibit inhibitory activity; also recorded: did not show measurable activity; also recorded: does not inhibit | antiviral effect against SARS-CoV-2 in cells (SARS-CoV-2): effective against SARS-CoV-2
